Data on 38 variants can be found in the RNAGym collection of RNA variant scans (doi:10.1126/science.aae0568).

Variants at the floor of the assay were thinned out. A value given as a limit tells only on which side of the number the result lay.

First the molecules themselves.
B1: tRNA (parent)
chain: GUUCCGUUGGCGUAAUGGUAACGCGUCUCCCUCCUAAGGAGAAGACUGCGGGUUCGAGUCCCGUACGGAACG

The data set covers variants of B1. The data set is described as follows: yeast fitness relative to wild type (ratio to wild type); higher = fitter; tRNA-Arg(CCU), competitive growth, 37 C, YPD. In short, it runs like this: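 Variants of the tRNA-Arg(CCU) gene, chemically synthesised with a 3% per-site mutation rate at 69 sites, were placed at the native genomic locus in Saccharomyces cerevisiae. The pooled strains were competed in YPD at 37°C for 24 hours in six parallel replicates. Gene amplicons from the start population and from each end population were read by 100-nucleotide paired-end sequencing. Darwinian fitness relative to wild type came from changes in genotype frequencies; genotypes needed ≥ 100 starting reads, and estimates < 0.5 were set to 0.5.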
Regarding GUUCCGUUGGCGAAAUGGUAGCGCGUCUCCCUCCUAAGGAGAAGACUGCGGGUUCGUGUCCCGUACGGAACG [U13A A21G A57U], the yeast fitness was found to be 0.597.
For GUUCCGUUGGCAUAAUGGUAACGCAUCUCCCUCCUAAGGAGAAGACUGCGGGUUCGAGUCCCGUACGGAACG [G12A G25A] the value was 0.819; for GUUCCGUCGGCGUAAUGGUAUCGCGUCUCCCUCCUAAGCAGAAGACUGCAGGUUCGAGUCCCGUACGGAACG [U8C A21U G39C G50A], no more than 0.5.
Regarding GUUCCGUUGGCGUAAUGGUAACGCGUCUCCUUCCUAAGGAGAAGUCUGCGGGUUCGAGUCCCGUACGGUACG [C31U A45U A69U], the yeast fitness turned out to be 1.
For GUUCCGUUGGCGUAAUGGUAACGCGUCCCCCUCCUAAGGAGAAGACUGCGGGUUCGAGUCCCGUCCGGAACG [U28C A65C] the value was 0.85; for GUUCCGUUGGCGUAUUGGUGACGCGUUUCCCUCCUAAGGAGAAGACUGCGGGUUCGAGUCCCGUAAGGAACG [A15U A20G C27U C66A], no more than 0.5; for GUUCCGUUGGCGUAAUGGUAACGCGUCUCCGUCCUAUGGAGUAGACUGCGGGUUCGAGUCCCGUACGGAACG [C31G A37U A42U], 0.56.
For GUUCCGUUGGCGUAAUGGUAACGCGUCUCCCUCGUAGGGAGAAGACUGCGGGUUCGAGUCCCGUACGGAACG [C34G A37G] the value was 0.725.
For GUUCCGUUGGCGUAAUGGUAACGCGUCUCCCCCCUAAGGAGAAGACUGCGGGUUCGAGUCGCGUACGGAACG [U32C C61G] the value was 0.702.
Regarding GCUCCGUUGGCGUAAUGGUAACGCGUCUCCCUCCUAAGGAGAAGACUGCGGGUUCGCGUCCCGUACGGAACG [U2C A57C], the yeast fitness was 0.679.
Next, GUUCAGUUGGCGUAAUGGUAACGCGUCUCCCUCCUAAGGAGGAGACUGCGGGUUCGAGUCCCGUACGGAACG [C5A A42G]: 0.964; GUUCCGUUGGCGUAAUGGUAACGCGUGUCCCUCCUAAGGAGAAGACUGCGGGUUUGAGUCCCGUACCGAACG [C27G C55U G67C]: no more than 0.5.
Next, GUUCCGUUGGCGUAAUGGUAACGCGUCUCCCUCCUCAGGAGAAGACUGCGGGUUCGCGUCCCGUACGAAACG [A36C A57C G68A]: 0.541; GUUCCGUUGGCGUAAUGGUAACUCGUCGCCCUCCUAAGGAGAAGACUGCGGGUUCGAGUCCCGUACGGAACG [G23U U28G]: 0.552.
In the case of GUUCGGUUGGCGUAAUGGUAACGCGUCUCCCUCCUAAGGAGAAGACUGCGCGUUCGAGUCGCGUACGGAACG [C5G G51C C61G], the yeast fitness is 0.607.
For GUUCCGUUGGCGUAAUGGUAACGCGCCUCCCCCCUAAGGAGAAGACUGCGGGUUCGAGUCCCGUAUGGAACG [U26C U32C C66U] the value was 0.676; for GUUCUGUUAGCGUAAUGGUAACGCGUCUCCCUCCUAAGGAGAAGACUGCGGGUUCGAGUCCCGUACAGAACG [C5U G9A G67A], 1.05.
As for GUUCCGUUGGCGUAAUGGUAACGCGUCUCCCUCCUAAGGACAAGACUGCGGGUUCGAGUCCCGAACGGAACG [G41C U64A], the yeast fitness was found to be 0.67.
Take GUUCCGUUGGCGUAAUGGUCACGUGUCUCCCUCCUAAGGGGUAGACUGCACGUUCGAGUCCCGUACGGACCG [A20C C24U A40G A42U G50A G51C A70C]: the yeast fitness was no more than 0.5.
Take GUUCCGUUGGCGUAAUGGUUACGCGUCUCCCUCCUAAGGAGAAGACUGCAGGUUCGUGUCCCGUACGGAACG [A20U G50A A57U]: the yeast fitness was determined as 0.529.
As for GUUCCGUUGGCGUUAUGGUAACGCGUCUCCCUCCUAAAGAGAAGACUGCGGGUUCGAGUCCCGUACGGAACG [A14U G38A], the yeast fitness came to 0.573.
For GUUCCGUUGGCGUAGUGGUAACGCGUCUACCUCCUAAGAAGAAGACUGUGGGUUCGAGUCCCGUACGGAACG [A15G C29A G39A C49U] the value was no more than 0.5.
Next, GUUCCGUUGGCGUAAUGGUCACGCGUCUCCCUCCUAUGGAGAAGACUGCGGGUUCGAGUCCCGUACGGAACG [A20C A37U]: 0.817.
As to GUUCCGUUGGCGUAAUGGCAUCGCGUCUCCCUCCUAAGGAGACGACUGUGGGUUCGAGUCCCGUACGGAACG [U19C A21U A43C C49U], the yeast fitness was 0.547.
On to GUUAGGUUGGCGUAAUGGUAACGCGUCUCCCUCCUAAGCAGAAGACUGCGGGUUCGAGUCCCGUACGGAACG [C4A C5G G39C], for which the yeast fitness is no more than 0.5.
In the case of GUUCCGUUGGCGUAAUGGUUACGCGUCUCCCUCCUAAGGAGAAGUCUGCGGGUUGGAGUCCCGUACGGAACG [A20U A45U C55G], the yeast fitness came out at 0.533.
Turning to GUUCCGUUGGCAUAAUGGUAACGCGUCCCCCUCCUAAGGCGAAGACUACGGGUUCGAGUCCCGUACGGAACG [G12A U28C A40C G48A], the yeast fitness was 0.61.
Next, GUUCCGUUGGCCUACUGGAAACGCGUCUCCCUCUUAAGGAGAAGACUGAGGGUUCGAGUCCCGUACAGAACG [G12C A15C U19A C34U C49A G67A]: 0.547; GUUCCGUUGGCGUAAUGGUAACGUGUCUCCCUCCUAGGAAGAAGACUCCGGGUUCGAGUCCCGUACGUAACG [C24U A37G G39A G48C G68U]: no more than 0.5.
Turning to GUUCCGUUGGCGUAAUGGUAACGCGUCUUCCUCCUAAGGAGAAGACUGCGGGUUCGAGUCCUGUACGGAACG [C29U C62U], the yeast fitness worked out at 0.763.
Consider GUUCCAUUGGCGUAAUGGUAGCGCGUCUCCCUCCUAAGGAGAAGACUGCGGGUUUAAGUCCCGUACGGAACG [G6A A21G C55U G56A], for which the yeast fitness is no more than 0.5.
For GUUCCGUUGGCGUAAUGGUAACGCGACUCCCUCCCAAGGAGAAGUCUGCGGGUUCGAGUCCCGUCCGGAACG [U26A U35C A45U A65C], the yeast fitness is no more than 0.5.
For GUUUCGUUGGCGUAAUGGUAAUGGGUCUCCCUCCUAGGGAGAAGACUGCGGGUUCGAGUCCCGUACGGAACG [C4U C22U C24G A37G] the value was no more than 0.5; for GUUCUGUUGGCGUAAUGGUAACGCGUGUCCCUCCUAAUGAGAAGACUGCGGGUUCGAGUCCCGUACGGAACG [C5U C27G G38U], no more than 0.5.
For the variant GUUCAGUUGGCGUAAUAGUAACGCGUCUCCCUCCUAAGGAGAAGACUGCGGGUUCGAGUCCCGUACCGAACG [C5A G17A G67C], the yeast fitness is 0.662.
For GUUCCGUUGGCGUAAUGGCAACGCGUCUCCCUCCUAAGGAGAAGACUGCGGGUUCGCGUCACGUACGGAACG [U19C A57C C61A] the value was no more than 0.5; for GUUCGGUUGGCGUAAUGGUAACGCGCCUCCCUCCUAAGGAGAAGACUGCGGGUUCGAGUCCCGUUCGGAACG [C5G U26C A65U], 0.67.
Next, GUUCCAUUGGCGUAAUGGUAACGCGCCUCCCUCCUAAGGAGAAGACUGCGGGUUCGAGUCCCGUACGGAACG [G6A U26C]: 0.842.
